Data taken from ChEMBL document CHEMBL1123920, “Leukotriene D4 antagonists and 5-lipoxygenase inhibitors. Synthesis of benzoheterocyclic [(methoxyphenyl)amino]oxoalkanoic acid esters” (J Med Chem, 1987).
pIC50: −log10 of the molar value. Each block holds one compound with its values, some of them ahead of it.

Tests used:
Cavia porcellus = test: Ability to inhibit the Ovalbumin induced bronchospasm in guinea pig was determined in vivo at a dose of 50 mg/kg id; assay type: functional; conditions: route intraduodenal
In short: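 Guinea pigs were challenged with LTD4 or ovalbumin to induce bronchospasm, and test agent was given intraduodenally. Read-out is percent inhibition of bronchospasm. Significance uses a two-tailed Student's t test (p < 0.05). N is the number of treated animals.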

[1] = biological target: T1, Polyunsaturated fatty acid 5-lipoxygenase (Rattus norvegicus, UniProt P12527); test: (§1) Ability to inhibit Lipoxygenase in vitro was determined
T1 sequence (P12527 whole entry): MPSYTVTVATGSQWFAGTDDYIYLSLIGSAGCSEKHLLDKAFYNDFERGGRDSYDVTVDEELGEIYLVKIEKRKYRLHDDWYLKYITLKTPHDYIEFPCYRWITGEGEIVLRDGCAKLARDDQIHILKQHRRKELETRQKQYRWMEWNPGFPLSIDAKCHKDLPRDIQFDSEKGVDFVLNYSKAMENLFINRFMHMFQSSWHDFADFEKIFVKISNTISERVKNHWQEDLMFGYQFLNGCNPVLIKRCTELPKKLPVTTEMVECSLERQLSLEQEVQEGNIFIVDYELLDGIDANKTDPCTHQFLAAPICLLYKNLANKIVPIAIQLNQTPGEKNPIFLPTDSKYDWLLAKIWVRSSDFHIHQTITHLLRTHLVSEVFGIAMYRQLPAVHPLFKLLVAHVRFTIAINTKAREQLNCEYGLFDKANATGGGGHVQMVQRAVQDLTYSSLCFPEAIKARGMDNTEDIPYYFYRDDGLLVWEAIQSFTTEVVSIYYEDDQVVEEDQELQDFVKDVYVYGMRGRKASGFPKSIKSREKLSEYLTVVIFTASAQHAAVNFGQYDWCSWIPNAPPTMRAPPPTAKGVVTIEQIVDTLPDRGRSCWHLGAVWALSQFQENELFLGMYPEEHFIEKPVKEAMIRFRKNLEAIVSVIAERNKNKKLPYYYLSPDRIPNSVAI

[2] = biological target: T1, Polyunsaturated fatty acid 5-lipoxygenase; test: as §1; remark: listed apart in the source
In short: (§2)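 Source is rat polymorphonuclear leukocyte (PMN) 5-lipoxygenase. IC50 values come from nonlinear regression analysis, significant at p < 0.05.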

[3] = biological target: T2, Polyunsaturated fatty acid 5-lipoxygenase (Rattus norvegicus) (UniProt P12527); test: Ability to inhibit Lipoxygenase in vitro was determined; NA is <50% inhibition at 100 uM; in short: as §2
T2 sequence (whole entry): T1 sequence (P12527 whole entry)

[4] = biological target: T1, Polyunsaturated fatty acid 5-lipoxygenase; test: Ability to inhibit the rat Lipoxygenase in vitro was determined; in short: as §2
Rattus norvegicus [5] = organism: Rattus norvegicus; test: Tested for metabolic activation counted as mean number of revertants in strains TA98, TA100, TA1535, and TA1538, three plates per treatment at 0.05 mg per plate, with activation provided by S-9 rat liver homogenates in Ames test; assay type: functional, organism-based
Rattus norvegicus [6] = organism: Rattus norvegicus; test: Tested for metabolic activation counted as mean number of revertants in strains TA98, TA100, TA1535, and TA1538, three plates per treatment at 0.05 mg per plate, without activation in the absence of S-9 rat liver homogenates in Ames test; assay type: functional, organism-based
Rattus norvegicus [7] = organism: Rattus norvegicus; test: Tested for metabolic activation counted as mean number of revertants in strains TA98, TA100, TA1535, and TA1538, three plates per treatment at 1.5 mg per plate, without activation in the absence of S-9 rat liver homogenates in Ames test; assay type: functional, organism-based
Rattus norvegicus [8] = organism: Rattus norvegicus; test: Tested for metabolic activation counted as mean number of revertants in strains TA98, TA100, TA1535, and TA1538, three plates per treatment at 1.5 mg per plate, with activation provided by S-9 rat liver homogenates in Ames test; assay type: functional, organism-based
Rattus norvegicus [9] = organism: Rattus norvegicus; test: Tested for metabolic activation counted as mean number of revertants in strains TA98, TA100, TA1535, and TA1538, three plates per treatment at 5.0 mg per plate, without activation in the absence of S-9 rat liver homogenates in Ames test; assay type: functional, organism-based
Rattus norvegicus [10] = organism: Rattus norvegicus; test: Tested for metabolic activation counted as mean number of revertants in strains TA98, TA100, TA1535, and TA1538, three plates per treatment at 5.0 mg per plate, with activation provided by S-9 rat liver homogenates in Ames test; assay type: functional, organism-based
Rattus norvegicus [11] = organism: Rattus norvegicus; test: Tested for metabolic activation counted as mean number of revertants in strains TA98, TA100, TA1535, and TA1538, three plates per treatment at 0.15 mg per plate, with activation provided by S-9 rat liver homogenates in Ames test; assay type: functional, organism-based
Rattus norvegicus [12] = organism: Rattus norvegicus; test: Tested for metabolic activation counted as mean number of revertants in strains TA98, TA100, TA1535, and TA1538, three plates per treatment at 0.15 mg per plate, without activation in the absence of S-9 rat liver homogenates in Ames test; assay type: functional, organism-based
Rattus norvegicus [13] = organism: Rattus norvegicus; test: Tested for metabolic activation counted as mean number of revertants in strains TA98, TA100, TA1535, and TA1538, three plates per treatment at 0.5 mg per plate, with activation provided by S-9 rat liver homogenates in Ames test; assay type: functional, organism-based
Rattus norvegicus [14] = organism: Rattus norvegicus; test: Tested for metabolic activation counted as mean number of revertants in strains TA98, TA100, TA1535, and TA1538, three plates per treatment at 0.005 mg per plate, with activation provided by S-9 rat liver homogenates in Ames test; assay type: functional, organism-based
Rattus norvegicus [15] = organism: Rattus norvegicus; test: Tested for metabolic activation counted as mean number of revertants in strains TA98, TA100, TA1535, and TA1538, three plates per treatment at 0.005 mg per plate, without activation in the absence of S-9 rat liver homogenates in Ames test; assay type: functional, organism-based
Rattus norvegicus [16] = organism: Rattus norvegicus; test: Tested for metabolic activation counted as mean number of revertants in strains TA98, TA100, TA1535, and TA1538, three plates per treatment at 0.015 mg per plate, without activation in the absence of S-9 rat liver homogenates in Ames test; assay type: functional, organism-based
Rattus norvegicus [17] = organism: Rattus norvegicus; test: Tested for metabolic activation counted as mean number of revertants in strains TA98, TA100, TA1535, and TA1538, three plates per treatment at 0.015 mg per plate, with activation provided by S-9 rat liver homogenates in Ames test; assay type: functional, organism-based
[18] = test system: Cysteinyl leukotriene receptor (Cavia porcellus); test: Inhibition of LTD4 induced bronchospasm in guinea pig was determined in at 50 mg/kg i.d.
Rattus norvegicus [19] = organism: Rattus norvegicus; test: Tested for metabolic activation counted as mean number of revertants in strains TA98, TA100, TA1535, and TA1538, three plates per treatment at 0.02 mg per plate, without activation in the absence of S-9 rat liver homogenates in Ames test; assay type: functional, organism-based
Rattus norvegicus [20] = organism: Rattus norvegicus; test: Tested for metabolic activation counted as mean number of revertants in strains TA98, TA100, TA1535, and TA1538, three plates per treatment at 0.06 mg per plate, without activation in the absence of S-9 rat liver homogenates in Ames test; assay type: functional, organism-based
Rattus norvegicus [21] = organism: Rattus norvegicus; test: Tested for metabolic activation counted as mean number of revertants in strains TA98, TA100, TA1535, and TA1538, three plates per treatment at 0.6 mg per plate, without activation in the absence of S-9 rat liver homogenates in Ames test; assay type: functional, organism-based
Rattus norvegicus [22] = organism: Rattus norvegicus; test: Tested for metabolic activation counted as mean number of revertants in strains TA98, TA100, TA1535, and TA1538, three plates per treatment at 2.0 mg per plate, with activation provided by S-9 rat liver homogenates in Ames test; assay type: functional, organism-based
Rattus norvegicus [23] = organism: Rattus norvegicus; test: Tested for metabolic activation counted as mean number of revertants in strains TA98, TA100, TA1535, and TA1538, three plates per treatment at 2.0 mg per plate, without activation in the absence of S-9 rat liver homogenates in Ames test; assay type: functional, organism-based
Rattus norvegicus [24] = organism: Rattus norvegicus; test: Tested for metabolic activation counted as mean number of revertants in three plates per treatment at 0.06 mg per plate, with activation provided by S-9 rat liver homogenates in Ames test; assay type: functional, organism-based
Rattus norvegicus [25] = organism: Rattus norvegicus; test: Tested for metabolic activation counted as mean number of revertants in strains TA98, TA100, TA1535, and TA1538, three plates per treatment at 0.2 mg per plate, with activation provided by S-9 rat liver in Ames test; assay type: functional
Rattus norvegicus [26] = organism: Rattus norvegicus; test: Tested for metabolic activation counted as mean number of revertants in strains TA98, TA100, TA1535, and TA1538, three plates per treatment at 0.2 mg per plate, without activation in the absence of S-9 rat liver homogenates in Ames test; assay type: functional, organism-based
Rattus norvegicus [27] = organism: Rattus norvegicus; test: Tested for metabolic activation counted as mean number of revertants in strains TA98, TA100, TA1535, and TA1538, three plates per treatment at 0.6 mg per plate, with activation provided by S-9 rat liver in Ames test; assay type: functional
Rattus norvegicus [28] = organism: Rattus norvegicus; test: Tested for metabolic activation counted as mean number of revertants in three plates per treatment at 0.02 mg per plate, with activation provided by S-9 rat liver homogenates in Ames test; assay type: functional, organism-based
[29] = biological target: T2, Polyunsaturated fatty acid 5-lipoxygenase (Rattus norvegicus); test: Ability to inhibit the rat Lipoxygenase in vitro was determined; NA is <50% inhibition at 100 uM; in short: as §2

pIC50 [1]: 4.57
SMILES: COC(=O)CCC(=O)Nc1cccc(Oc2nc3ccccc3s2)c1
inhibition in vivo at 50 mg/kg (Cavia porcellus): 7%

pIC50 [2]: 4.16
SMILES: COC(=O)CCC(=O)Nc1cccc(OCc2nc3ccccc3o2)c1
inhibition in vivo at 50 mg/kg (Cavia porcellus): -65%

pIC50 [1]: 4.75
SMILES: COC(=O)CCC(=O)Nc1cccc(OCc2cc3ccccc3o2)c1
inhibition in vivo at 50 mg/kg (Cavia porcellus): 12%

pIC50 [2]: 5.14
SMILES: COC(=O)CCC(=O)Nc1cccc(OCc2nc3ccccc3n2C)c1
inhibition in vivo at 50 mg/kg (Cavia porcellus): 60%

inhibition [3]: < 50%
SMILES: COC(=O)CCC(=O)Nc1cccc(OCc2ccccn2)c1

inhibition [3]: < 50%
SMILES: O=C1CCC(=O)N1c1cccc(OCc2nc3ccccc3s2)c1
inhibition in vivo at 50 mg/kg (Cavia porcellus): 18%

pIC50 [4]: 4.80
SMILES: COC(=O)CCC(=O)Nc1cccc(OCc2nc3ccccc3s2)c1
inhibition in vivo at 50 mg/kg (Cavia porcellus): 63%

SMILES: COC(=O)CCC(=O)Nc1cccc(OCc2ccc3ccccc3n2)c1
inhibition in vivo at 50 mg/kg (Cavia porcellus): 43%
Mean no. of revertants (Rattus norvegicus [5]): 15
Mean no. of revertants (Rattus norvegicus [6]): 24
Mean no. of revertants (Rattus norvegicus [7]): 2930
Mean no. of revertants (Rattus norvegicus [8]): 2770
Mean no. of revertants (Rattus norvegicus [9]): 2260
Mean no. of revertants (Rattus norvegicus [10]): 2880
Mean no. of revertants (Rattus norvegicus [11]): 15
Mean no. of revertants (Rattus norvegicus [12]): 25
Mean no. of revertants (Rattus norvegicus [13]): 566

inhibition [3]: < 50%
SMILES: COC(=O)CCC(=O)Nc1cccc(OCC(=O)Nc2ccccc2)c1
inhibition in vivo at 50 mg/kg (Cavia porcellus): 7%

inhibition [18]: 97%
SMILES: COC(=O)CCC(=O)N(O)c1cccc(OCc2ccc3ccccc3n2)c1
inhibition in vivo at 50 mg/kg (Cavia porcellus): 76%
Mean no. of revertants (Rattus norvegicus [14]): 13
Mean no. of revertants (Rattus norvegicus [15]): 15
Mean no. of revertants (Rattus norvegicus [16]): 9
Mean no. of revertants (Rattus norvegicus [5]): 16
Mean no. of revertants (Rattus norvegicus [6]): 13
Mean no. of revertants (Rattus norvegicus [11]): 12
Mean no. of revertants (Rattus norvegicus [12]): 31
Mean no. of revertants (Rattus norvegicus [13]): 716
Mean no. of revertants (Rattus norvegicus [17]): 10

pIC50 [1]: 4.72
SMILES: COC(=O)C1CC(=O)N(c2cccc(OCc3ccc4ccccc4n3)c2)C1 (centres undefined)
inhibition in vivo at 50 mg/kg (Cavia porcellus): 29%
Mean no. of revertants (Rattus norvegicus [19]): 10
Mean no. of revertants (Rattus norvegicus [20]): 13
Mean no. of revertants (Rattus norvegicus [21]): 421
Mean no. of revertants (Rattus norvegicus [22]): 84
Mean no. of revertants (Rattus norvegicus [23]): 475
Mean no. of revertants (Rattus norvegicus [24]): 10
Mean no. of revertants (Rattus norvegicus [25]): 10
Mean no. of revertants (Rattus norvegicus [26]): 16
Mean no. of revertants (Rattus norvegicus [27]): 15
Mean no. of revertants (Rattus norvegicus [28]): 12

inhibition [29]: < 50%
SMILES: Cn1c(COc2cccc(NC(=O)CCC(=O)O)c2)nc2ccccc21
